ChEMBL document CHEMBL2311369, “Synthesis and anticonvulsant activity of new phenytoin derivatives” (Eur J Med Chem, 2013)

What was measured:
Mus musculus [1] = assay: Anticonvulsant activity in albino mouse assessed as protection against maximal electroshock-induced seizures measuring mean convulsion threshold at 100 mg/kg, po after 60 mins; type: functional
In short: (§1)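 Adult albino mice (20–25 g, both sexes), groups of six, dosed orally with compound suspended in 1% Tween 80; vehicle controls. 60 min later, ear-electrode current ramped from 1 mA in 0.1 mA/0.2 s steps at 50 Hz until tonic hind-limb extension. Read-out is mean maximal tolerated current (mA), reported as mean ± S.E. of 5–6 animals. One-way ANOVA with Tukey post test versus control.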

Mus musculus [2] = assay: Anticonvulsant activity in albino mouse assessed as protection against subcutaneous metrazol-induced seizures at 100 mg/kg, po administered 60 mins prior challenge measured over 20 mins; type: functional
In short: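 Adult albino mice (20–25 g, both sexes), groups of six, dosed orally with 100 mg/kg; a separate group of six serves as control. Pentylenetetrazole 85 mg/kg given s.c. 60 min after dosing. Each mouse is watched alone for 20 min for tonic-clonic convulsions lasting at least 5 s. Mice without generalized convulsions count as protected; result is % protection.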

Mus musculus [3] = assay: Neurotoxicity in albino mouse assessed as neurological deficit at 100 mg/kg, ip measured after 1 hr for period of 300 seconds by rotarod test; type: toxicity, organism-based; set-up: dose 100 mg/kg, route intraperitoneal; conditions: in vivo
In short: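 Rotarod at 6 rpm with a 3 cm rod. Male albino mice get two training sessions of 10 and 15 min first. Compound given i.p. at 100 mg/kg in 1% Tween 80, groups of six; vehicle-treated controls. Mice are retested 1 h later. Result is % of mice unable to stay on the rod for 300 s.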

Mus musculus [4] = assay: Anticonvulsant activity in albino mouse assessed as protection against maximal electroshock-induced seizures measuring mean convulsion threshold at 30 mg/kg, po after 60 mins; type: functional; in short: as §1

## COc1ccc(Nc2nnc(CN3C(=O)NC(c4ccccc4)(c4ccccc4)C3=O)s2)cc1
Mus musculus [1]
  Activity: 4 mA
Mus musculus [2]
  Activity: 20%

## O=C1NC(c2ccccc2)(c2ccccc2)C(=O)N1Cc1nnc(S)n1-c1ccc(Cl)cc1
Mus musculus [1]
  Activity: 6.2 mA
Mus musculus [2]
  Activity: 40%

## CCNC(=S)NNC(=O)CN1C(=O)NC(c2ccccc2)(c2ccccc2)C1=O
Mus musculus [1]
  Activity: 5.2 mA
Mus musculus [2]
  Activity: 40%

## Cc1ccc(Nc2nnc(CN3C(=O)NC(c4ccccc4)(c4ccccc4)C3=O)s2)cc1
Mus musculus [1]
  Activity: 5.2 mA
Mus musculus [2]
  Activity: 40%

## CCn1c(S)nnc1CN1C(=O)NC(c2ccccc2)(c2ccccc2)C1=O
Mus musculus [1]
  Activity: 5.8 mA
Mus musculus [2]
  Activity: 40%

## O=C1NC(c2ccccc2)(c2ccccc2)C(=O)N1Cc1nnc(Nc2ccccc2)s1
Mus musculus [1]
  Activity: 5 mA
Mus musculus [2]
  Activity: 60%

## O=C1NC(=O)C(c2ccccc2)(c2ccccc2)N1 [PHENYTOIN]
Mus musculus [1]
  Activity: 7.25 mA
Mus musculus [2]
  Activity: 80%

## Cc1ccc(NC(=S)NNC(=O)CN2C(=O)NC(c3ccccc3)(c3ccccc3)C2=O)cc1
Mus musculus [1]
  Activity: 5.8 mA
Mus musculus [2]
  Activity: 60%

## O=C1NC(c2ccccc2)(c2ccccc2)C(=O)N1Cc1nnc(S)n1-c1ccccc1
Mus musculus [1]
  Activity: 6.6 mA
Mus musculus [3]
  Activity: 33.33%
Mus musculus [2]
  Activity: 40%

## COc1ccc(NC(=S)NNC(=O)CN2C(=O)NC(c3ccccc3)(c3ccccc3)C2=O)cc1
Mus musculus [1]
  Activity: 4 mA
Mus musculus [3]
  Activity: 16.67%
Mus musculus [2]
  Activity: 80%

## O=C(CN1C(=O)NC(c2ccccc2)(c2ccccc2)C1=O)NNC(=S)Nc1ccc(Cl)cc1
Mus musculus [1]
  Activity: 5.4 mA
Mus musculus [2]
  Activity: 0%

## COc1ccc(-n2c(S)nnc2CN2C(=O)NC(c3ccccc3)(c3ccccc3)C2=O)cc1
Mus musculus [1]
  Activity: 6.6 mA
Mus musculus [3]
  Activity: 50%
Mus musculus [2]
  Activity: 40%

## O=C(CN1C(=O)NC(c2ccccc2)(c2ccccc2)C1=O)NNC(=S)Nc1ccccc1
Mus musculus [4]
  Activity: 6.143 mA
Mus musculus [1]
  Activity: 8.4 mA
Mus musculus [3]
  Activity: 0%
Mus musculus [2]
  Activity: 50%

## O=C1NC(c2ccccc2)(c2ccccc2)C(=O)N1Cc1nnc(Nc2ccc(Cl)cc2)s1
Mus musculus [1]
  Activity: 4.25 mA
Mus musculus [2]
  Activity: 0%

## CCNc1nnc(CN2C(=O)NC(c3ccccc3)(c3ccccc3)C2=O)s1
Mus musculus [1]
  Activity: 5 mA
Mus musculus [2]
  Activity: 60%

## O=C1NC(c2ccccc2)(c2ccccc2)C(=O)N1Cc1nnc(S)o1
Mus musculus [1]
  Activity: 5.5 mA
Mus musculus [3]
  Activity: 40%
Mus musculus [2]
  Activity: 80%

## Cc1ccc(-n2c(S)nnc2CN2C(=O)NC(c3ccccc3)(c3ccccc3)C2=O)cc1
Mus musculus [1]
  Activity: 6.6 mA
Mus musculus [2]
  Activity: 20%
